Experimental findings from ChEMBL document CHEMBL3045123, “Isolation and identification of antifungal fatty acids from the basidiomycete Gomphus floccosus” (J Agric Food Chem, 2008) are described below.

Assay [1] concerns Colletotrichum acutatum. In words: Antifungal activity against Colletotrichum acutatum assessed as inhibition of fungal growth measured after 72 hr by 96-well microdilution assay. The format is functional, organism-based. In short, it runs like this: (§1)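 Conidia were harvested from 7-10 day PDA cultures grown at 24 °C with a 12 h photoperiod, filtered through Miracloth, and set to 1.0 × 10^6 conidia/mL by A625. Six-point microdilution broth format used final concentrations of 1, 3.3, 10, 33, 100 and 333 µM, with captan as standard. Growth was read at A620 at 0-72 h (Phomopsis also 120 and 144 h). Two experiments were pooled; IC50 was taken as 50% growth reduction.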
(In general: Dilution methods test growth across graded concentrations, often in twofold steps.)

Assay [2] relates to Botrytis cinerea. In words: Antifungal activity against Botryotinia fuckeliana assessed as inhibition of fungal growth measured after 72 hr by 96-well microdilution assay. Format: functional, organism-based. Summed up: as §1
For assay [3], the system named is Fusarium oxysporum. In words: Antifungal activity against Fusarium oxysporum assessed as inhibition of fungal growth measured after 72 hr by 96-well microdilution assay. The format is functional, organism-based. Summed up: as §1
Assay [4] concerns Colletotrichum gloeosporioides. Nature of the assay: Antifungal activity against Colletotrichum gloeosporioides assessed as inhibition of fungal growth measured after 72 hr by 96-well microdilution assay. Format: functional, organism-based. Summed up: as §1
For assay [5], the system named is Colletotrichum fragariae. In words: Antifungal activity against Colletotrichum fragariae assessed as inhibition of fungal growth measured after 72 hr by 96-well microdilution assay. Format: functional, organism-based. Summed up:
as §1

Assay [6] concerns Phomopsis obscurans. Nature of the assay: Antifungal activity against Phomopsis obscurans assessed as inhibition of fungal growth measured after 120 hr by 96-well microdilution assay. The note with it: Paraphomopsis obscurans. Format: functional, organism-based. In short, it runs like this: as §1
Assay [7] deals with Fusarium oxysporum. In words: Antifungal activity against Fusarium oxysporum assessed as inhibition of fungal growth measured after 48 hr by 96-well microdilution assay. Format: functional, organism-based. Summed up: as §1
Assay [8] deals with Colletotrichum acutatum. In words: Antifungal activity against Colletotrichum acutatum assessed as inhibition of fungal growth measured after 48 hr by 96-well microdilution assay. Format: functional, organism-based. In short, it runs like this: as §1
Assay [9] deals with Botrytis cinerea. In words: Antifungal activity against Botryotinia fuckeliana assessed as inhibition of fungal growth measured after 48 hr by 96-well microdilution assay. Format: functional, organism-based. Summed up:
as §1

The subject of assay [10] is Colletotrichum fragariae. In words: Antifungal activity against Colletotrichum fragariae assessed as inhibition of fungal growth measured after 48 hr by 96-well microdilution assay. Format: functional, organism-based. In short, it runs like this: as §1
Assay [11] has as its system Colletotrichum gloeosporioides. Nature of the assay: Antifungal activity against Colletotrichum gloeosporioides assessed as inhibition of fungal growth measured after 48 hr by 96-well microdilution assay. The format is functional, organism-based. Summed up: as §1
For assay [12], the system named is Phomopsis viticola. In words: Antifungal activity against Phomopsis viticola assessed as inhibition of fungal growth measured after 144 hr by 96-well microdilution assay.
Assay [13] has as its system Phomopsis viticola. Nature of the assay: Antifungal activity against Phomopsis viticola assessed as inhibition of fungal growth measured after 120 hr by 96-well microdilution assay.
The subject of assay [14] is Colletotrichum fragariae. Nature of the assay: Antifungal activity against Colletotrichum fragariae assessed as inhibition of fungal growth at 80 ug measured after 4 to 5 days by direct bioautography. The format is functional. The conditions noted are these: read-out: DIZ. Summed up: (§2)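 For TLC direct bioautography, developed plates were sprayed with a conidial suspension of the test fungus. Plates were incubated in a moisture chamber at 26 °C with a 12 h photoperiod. Zones of growth inhibition were measured as diameters 4-5 days after treatment and reported as mean zone dimensions (mm) ± SD.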

Assay [15] has as its system Colletotrichum acutatum. In words: Antifungal activity against Colletotrichum acutatum assessed as inhibition of fungal growth at 20 ug measured after 4 to 5 days by direct bioautography. Format: functional. The conditions noted are these: read-out: DIZ. Summed up: as §2
Assay [16] concerns Colletotrichum acutatum. Nature of the assay: Antifungal activity against Colletotrichum acutatum assessed as inhibition of fungal growth at 80 ug measured after 4 to 5 days by direct bioautography. The conditions noted are these: read-out: DIZ. The format is functional. In short, it runs like this:
as §2

Assay [17] has as its system Colletotrichum gloeosporioides. Nature of the assay: Antifungal activity against Colletotrichum gloeosporioides assessed as inhibition of fungal growth at 20 ug measured after 4 to 5 days by direct bioautography. The conditions noted are these: read-out: DIZ. The format is functional. Summed up:
as §2

In assay [18] the test system is Colletotrichum gloeosporioides. Nature of the assay: Antifungal activity against Colletotrichum gloeosporioides assessed as inhibition of fungal growth at 80 ug measured after 4 to 5 days by direct bioautography. Format: functional. The note with it: read-out: DIZ. Summed up: as §2
Assay [19] has as its system Colletotrichum fragariae. Nature of the assay: Antifungal activity against Colletotrichum fragariae assessed as inhibition of fungal growth at 20 ug measured after 4 to 5 days by direct bioautography. The conditions noted are these: read-out: DIZ. The format is functional. Summed up: as §2
Assay [20] concerns Colletotrichum fragariae. In words: Growth stimulation of Colletotrichum fragariae up to 100 uM after 24 to 72 hr by 96-well microdilution assay. Format: functional, organism-based. In short, it runs like this: as §1
Assay [21] concerns Phomopsis obscurans. In words: Antifungal activity against Phomopsis obscurans assessed as inhibition of fungal growth measured after 144 hr by 96-well microdilution assay. Format: functional, organism-based. The note with it: Paraphomopsis obscurans. Summed up: as §1
Assay [22] concerns Colletotrichum acutatum. Nature of the assay: Antifungal activity against Colletotrichum acutatum assessed as inhibition of fungal growth at 90 uM measured after 72 hr by 96-well microdilution assay. The format is functional. The note with it: read-out: GI. Summed up: (§3)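 Initial three-point microdilution broth screen at final concentrations of 45, 90 and 135 µM, each in duplicate, against a conidial suspension adjusted photometrically to 1.0 × 10^6 conidia/mL. Growth was read as A620 at 0, 24, 48 and 72 h. Percent inhibition/stimulation means were pooled from two experiments replicated in time.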

In assay [23] the test system is Colletotrichum acutatum. In words: Antifungal activity against Colletotrichum acutatum assessed as inhibition of fungal growth at 90 uM measured after 48 hr by 96-well microdilution assay. Format: functional. The note with it: read-out: GI. In short, it runs like this:
as §3

In assay [24] the test system is Fusarium oxysporum. In words: Growth stimulation of Fusarium oxysporum at 333 uM after 24 to 72 hr by 96-well microdilution assay. The format is functional, organism-based. Summed up: as §1
Assay [25] has as its system Colletotrichum gloeosporioides. In words: Growth stimulation of Colletotrichum gloeosporioides at 333 uM after 24 to 72 hr by 96-well microdilution assay. The format is functional, organism-based. Summed up: as §1
For assay [26], the system named is Colletotrichum fragariae. Nature of the assay: Growth stimulation of Colletotrichum fragariae at 333 uM after 24 to 72 hr by 96-well microdilution assay. Format: functional, organism-based. Summed up: as §1
Assay [27] deals with Colletotrichum gloeosporioides. In words: Growth stimulation of Colletotrichum gloeosporioides up to 100 uM after 24 to 72 hr by 96-well microdilution assay. Format: functional, organism-based. In short, it runs like this: as §1

The source made the active and inactive calls. The calls are words filed in the database; no cut-off is given here.

On to `O=C1C2CC=CCC2C(=O)N1SC(Cl)(Cl)Cl` (centres undefined) [CAPTAN], for which the IC50 in the assay with Colletotrichum acutatum [1] is 5.2 µM; in the assay with Botrytis cinerea [2], 2.8 µM; in the assay on Fusarium oxysporum [3] it was 16 µM; in assay [4], 4.7 µM; in the assay on Colletotrichum fragariae [5], 3 µM; in the assay on Phomopsis obscurans [6], 1.1 µM. For the same compound, the concentration for half-maximal inhibition (IC50) in the assay with Fusarium oxysporum [7] is 2.8 µM; with Colletotrichum acutatum [8] it was 2.5 µM; in the assay with Botrytis cinerea [9], 1.4 µM; with Colletotrichum fragariae [10], 1.6 µM; in assay [11], 2.1 µM; with Phomopsis viticola [12], less than 1 µM. Moreover, in the assay with Phomopsis viticola [13], the IC50 is less than 1 µM.

Take `CCCCCC(=O)/C=C\C=C\CCCCCCCC(=O)O`: the figures for the zone of inhibition at 80 µg/disc (in the assay with Colletotrichum fragariae [14]; in the assay on Colletotrichum acutatum [16]; in [18]) were 8 mm, 19 mm and 7 mm, respectively. Further, the zone of inhibition at 20 µg/disc in the assay with Colletotrichum acutatum [15] was found to be 4 mm; in assay [17], 6 mm; in the assay on Colletotrichum fragariae [19] it was 6 mm. In addition, the 50% inhibitory concentration (IC50) with Colletotrichum acutatum [1] was greater than 333 µM; in the assay on Botrytis cinerea [2] it was greater than 333 µM; with Fusarium oxysporum [3], greater than 333 µM; in assay [4], greater than 333 µM; in the assay with Colletotrichum fragariae [5] it was 270 µM; in the assay with Phomopsis obscurans [6] it was 4.5 µM. The IC50 with Fusarium oxysporum [7] was greater than 333 µM; in the assay with Colletotrichum acutatum [8] it was greater than 333 µM; in the assay on Botrytis cinerea [9], 120 µM; in the assay on Colletotrichum fragariae [10], 160 µM; in [11], greater than 333 µM; in the assay on Phomopsis viticola [12], 38 µM. Also, in the assay with Phomopsis viticola [13], the IC50 is 115 µM.

Turning to `CCCCC/C=C\C=C\[C@@H](O)CCCCCCCC(=O)O`, the zone of inhibition at 80 µg/disc in the assay with Colletotrichum fragariae [14] was 10 mm; in the assay with Colletotrichum acutatum [16] it was 19 mm; in assay [18], 7 mm. For the same compound, the zone of inhibition at 20 µg/disc in the assay on Colletotrichum acutatum [15] is 5 mm; in assay [17], 3 mm; in the assay with Colletotrichum fragariae [19], 6 mm. In addition, the result (with Colletotrichum fragariae [20]; in the assay on Fusarium oxysporum [24]; in [27]) was Active. Further, the “growth inhibition (GI)” value with Phomopsis obscurans [21] and in the assay with Phomopsis viticola [12] was “Dose-dependent effect” throughout. In addition, the inhibition of growth at 90 µM was 37% in the assay on Colletotrichum acutatum [22] and 79% with Colletotrichum acutatum [23]. For the same compound, the IC50 is greater than 333 µM in the assay on Colletotrichum acutatum [1]; greater than 333 µM with Botrytis cinerea [2]; greater than 333 µM in the assay on Fusarium oxysporum [3]; greater than 333 µM in assay [4]; greater than 333 µM with Colletotrichum fragariae [5]; 10 µM in the assay on Phomopsis obscurans [6]. For the same compound, the half-inhibitory concentration (IC50) with Fusarium oxysporum [7] was greater than 333 µM; with Colletotrichum acutatum [8], greater than 333 µM; in the assay on Botrytis cinerea [9], greater than 333 µM; in the assay on Colletotrichum fragariae [10], greater than 333 µM; in assay [11], greater than 333 µM; with Phomopsis viticola [12], 100 µM. Besides, the IC50 in the assay on Phomopsis viticola [13] was greater than 333 µM. In addition, the outcome (in assay [25]; in the assay with Colletotrichum fragariae [26]) was inactive.

Regarding `CCCCC/C=C/C=C/C(=O)CCCCCCCC(=O)O`, the zone of inhibition at 80 µg/disc was 6 mm with Colletotrichum fragariae [14], 17 mm in the assay with Colletotrichum acutatum [16] and 7 mm in assay [18]. The values for the zone of inhibition at 20 µg/disc (in the assay with Colletotrichum acutatum [15]; in assay [17]; in the assay on Colletotrichum fragariae [19]) were 8 mm, 6 mm and 4 mm, respectively. Besides, the IC50 is greater than 333 µM with Colletotrichum acutatum [1]; greater than 333 µM in the assay with Botrytis cinerea [2]; greater than 333 µM with Fusarium oxysporum [3]; greater than 333 µM in assay [4]; greater than 333 µM in the assay with Colletotrichum fragariae [5]; 23 µM with Phomopsis obscurans [6]. Also, the half-inhibitory concentration (IC50) in the assay on Fusarium oxysporum [7] is greater than 333 µM; in the assay with Colletotrichum acutatum [8] it was greater than 333 µM; with Botrytis cinerea [9] it was 90 µM; in the assay on Colletotrichum fragariae [10], 91 µM; in [11], greater than 333 µM; in the assay with Phomopsis viticola [12] it was 65 µM. Also, the 50% inhibitory concentration (IC50) in the assay with Phomopsis viticola [13] came out at 110 µM.

The term IC50 denotes the concentration needed to halve the response being measured.
